These results are taken from publication PMC10651775 (Blood, 2022).

A short description of the data set: Plasma valemetostat pharmacokinetics, noncompartmental analysis. It counts as in vivo, human. To be noted: Mean (SD); for AUC / Cmax: human, plasma, oral, 200 mg; for AUC: AUCtau, Cycle 1 day 15 (steady state). The method, boiled down: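 Patients took oral test compound, 200 mg once daily, fasting. Serial and trough blood samples were taken for plasma drug levels. Total and unbound drug were measured at steady state on cycle 1 day 15. Accumulation ratio was derived from AUC over the dosing interval.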

Structures can show the parent of a compound that is named as a salt.

Regarding `Cc1cc(C)c(CNC(=O)c2cc(Cl)c3c(c2C)O[C@@](C)([C@H]2CC[C@H](N(C)C)CC2)O3)c(=O)[nH]1` [valemetostat, Valemetostat tosylate], the “Rac (accumulation ratio for AUCtau)” value reads like this: (Total, Cycle 1 day 15) 1.19; (Unbound, Cycle 1 day 15) 1.27. For the same molecule, the AUC (usually the area under the concentration-time curve, a measure of exposure) reads like this: (Total) 20800 ng·h/mL; (Unbound) 584 ng·h/mL. In addition, the Cmax (in general, the peak of the concentration-time curve) turned out to be 2230 ng/mL (Total valemetostat, Cycle 1 day 1, 200 mg once daily); 2300 ng/mL (Total valemetostat, Cycle 1 day 15); 81.7 ng/mL (Unbound valemetostat, Cycle 1 day 1); 84.9 ng/mL (Unbound valemetostat, Cycle 1 day 15).
